Values joined by “and” are separate entries in the source; they are usually repeats but may differ in a detail not shown here. Equal values may be shown once.

For test [1], the target named is Mu-type opioid receptor (Rattus norvegicus, UniProt P33535). As to the kind of experiment: In vitro binding affinity at opioid receptor mu 1 was determined in C6 rat glioma cells using [3H]DAMGO. It counts as cell-based.
In test [2] the target is Delta-type opioid receptor (Rattus norvegicus, UniProt P33533). As to the kind of experiment: In vitro binding affinity at opioid receptor delta 1 was determined in C6 rat glioma cells using [3H]Ile5,6 deltorphin II. It counts as cell-based.
Delta-type opioid receptor, sequence (P33533 whole entry): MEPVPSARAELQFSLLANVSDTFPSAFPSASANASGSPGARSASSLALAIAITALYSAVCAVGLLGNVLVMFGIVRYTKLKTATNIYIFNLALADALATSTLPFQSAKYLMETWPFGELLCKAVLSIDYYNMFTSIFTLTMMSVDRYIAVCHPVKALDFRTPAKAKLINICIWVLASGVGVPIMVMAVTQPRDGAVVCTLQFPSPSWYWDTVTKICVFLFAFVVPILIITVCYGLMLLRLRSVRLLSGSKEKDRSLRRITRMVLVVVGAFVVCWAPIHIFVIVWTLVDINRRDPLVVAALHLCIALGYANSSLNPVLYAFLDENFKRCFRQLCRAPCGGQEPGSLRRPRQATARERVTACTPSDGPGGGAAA
Test [3] addresses Kappa-type opioid receptor (Homo sapiens, UniProt P41145). As to the kind of experiment: biochemical. The format is cell-based, CHO.
The nature of test [4]: In vivo antinociceptive activity was determined upon subcutaneous administration in the mouse tail-flick test. To be noted: sc. The format is functional. Put shortly: (§1)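 Male ICR mice weighing 20-30 g, each animal tested only once. Drugs were given subcutaneously at a minimum of 3 doses, with 6-10 mice per dose. Assay procedures followed earlier published methods and their modifications.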

Test [5] has as its target Opioid receptors; mu and delta (Mus musculus) (UniProt P42866+P32300). As to the kind of experiment: In vivo antinociceptive activity was determined upon subcutaneous administration in the mouse paraphenylquinone writhing test. The format is functional, organism-based. The procedure, abridged: as §1
Test [6] can be described thus: Selectivity ratio was determined. Details: reference not given here.

Mu-type opioid receptor, sequence (P33535 whole entry): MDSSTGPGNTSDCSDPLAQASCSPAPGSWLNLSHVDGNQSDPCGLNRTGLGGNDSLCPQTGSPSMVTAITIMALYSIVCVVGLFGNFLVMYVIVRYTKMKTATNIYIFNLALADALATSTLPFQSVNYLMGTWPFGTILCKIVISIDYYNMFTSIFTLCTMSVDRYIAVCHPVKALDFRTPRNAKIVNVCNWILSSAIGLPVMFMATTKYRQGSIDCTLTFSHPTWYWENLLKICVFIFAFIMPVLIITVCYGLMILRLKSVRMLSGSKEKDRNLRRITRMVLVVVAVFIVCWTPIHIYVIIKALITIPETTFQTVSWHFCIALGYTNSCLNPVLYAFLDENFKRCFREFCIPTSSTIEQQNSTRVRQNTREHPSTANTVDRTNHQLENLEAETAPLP
Opioid receptors; mu and delta (Mus musculus), sequence (P32300 whole entry, looked up): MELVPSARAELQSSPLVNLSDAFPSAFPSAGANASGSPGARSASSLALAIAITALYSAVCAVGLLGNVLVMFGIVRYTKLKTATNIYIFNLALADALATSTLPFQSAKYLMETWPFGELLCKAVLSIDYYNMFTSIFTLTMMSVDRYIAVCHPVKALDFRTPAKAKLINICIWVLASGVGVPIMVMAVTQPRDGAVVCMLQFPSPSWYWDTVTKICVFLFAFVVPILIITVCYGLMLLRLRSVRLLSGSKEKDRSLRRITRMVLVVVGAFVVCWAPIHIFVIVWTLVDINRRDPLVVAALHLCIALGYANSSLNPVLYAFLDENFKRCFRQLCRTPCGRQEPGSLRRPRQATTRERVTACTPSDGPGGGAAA
Opioid receptors; mu and delta (Mus musculus), sequence (P42866 whole entry, looked up): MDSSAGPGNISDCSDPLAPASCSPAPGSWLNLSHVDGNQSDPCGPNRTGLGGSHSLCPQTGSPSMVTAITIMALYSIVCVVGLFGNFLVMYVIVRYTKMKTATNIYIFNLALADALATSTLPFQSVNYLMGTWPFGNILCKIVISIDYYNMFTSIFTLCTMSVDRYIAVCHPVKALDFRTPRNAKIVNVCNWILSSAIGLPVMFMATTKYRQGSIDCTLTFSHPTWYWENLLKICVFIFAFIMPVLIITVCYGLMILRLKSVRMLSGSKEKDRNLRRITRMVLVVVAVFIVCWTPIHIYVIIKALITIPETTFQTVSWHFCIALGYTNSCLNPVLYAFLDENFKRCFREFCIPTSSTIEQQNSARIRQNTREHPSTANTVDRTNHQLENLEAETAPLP
Kappa-type opioid receptor, sequence (P41145 whole entry): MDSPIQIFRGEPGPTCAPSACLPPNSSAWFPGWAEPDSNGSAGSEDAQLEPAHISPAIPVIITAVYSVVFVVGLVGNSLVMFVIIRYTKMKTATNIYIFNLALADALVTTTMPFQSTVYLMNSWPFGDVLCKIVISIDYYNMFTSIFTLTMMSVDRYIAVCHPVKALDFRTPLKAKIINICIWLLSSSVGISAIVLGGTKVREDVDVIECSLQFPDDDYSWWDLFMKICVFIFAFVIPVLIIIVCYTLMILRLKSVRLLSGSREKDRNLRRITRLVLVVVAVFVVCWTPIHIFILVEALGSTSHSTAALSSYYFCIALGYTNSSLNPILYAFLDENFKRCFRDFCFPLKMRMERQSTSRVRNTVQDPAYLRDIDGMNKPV

For orientation: Ki means the dissociation constant of the complex between target and ligand, obtained from inhibition or displacement. As a reminder, the ED50 is the dose at which the effect has come halfway, by size or by number of responders. In the case of `COc1ccc2c3c1O[C@H]1C(=O)CC[C@@]4(OCCCc5ccccc5)[C@@H](C2)N(CC2CCCO2)CC[C@]314` (stereo partly specified), the Ki in test [1] came out at 3.8 nM; in test [2], 6.2 nM; in test [3], 61.4 nM. For the same molecule, in test [4], the ED50 was found to be 760 µg/kg.
On to `CN1CC[C@]23c4c5ccc(O)c4O[C@H]2[C@@H](O)C=C[C@H]3[C@H]1C5` [MORPHINE], for which the ED50 in test [5] is 400 µg/kg; in test [4], 1900 µg/kg.
On to `COc1ccc2c3c1O[C@H]1C(=O)CC[C@@]4(OCCCc5ccccc5)[C@@H](C2)N(CCc2ccccc2)CC[C@]314`, for which the ED50 in test [4] was 80 µg/kg.
Regarding `CCCN1CC[C@]23c4c5ccc(O)c4O[C@H]2C(=O)CC[C@@]3(OCCCc2ccccc2)[C@H]1C5`, the Ratio in test [6] is 4.11 and 10.3. Also, the values for the Ki in test [1], in test [2] and in test [3] were 0.09 nM, 0.93 nM and 0.37 nM, respectively. Also, the median effective dose (ED50) is 0.9 µg/kg in test [5] and 2 µg/kg in test [4].
Consider `CO[C@@]12CCC(=O)[C@]3(C)Oc4c(O)ccc5c4[C@@]31CCN(C)[C@@H]2C5`, for which the figures for the Ki in test [1], in test [2] and in test [3] were 0.023 nM, 40.9 nM and 304 nM, respectively. Also, the ED50 in test [5] came out at 9 µg/kg; in test [4], 30 µg/kg.
Take `O=C1CC[C@@]2(OCCCc3ccccc3)[C@H]3Cc4ccc(O)c5c4[C@@]2(CCN3CC2CC2)[C@H]1O5`: the ED50 turned out to be 6 µg/kg in test [5] and 3 µg/kg in test [4]. The Ki in test [3] was determined as 0.41 nM.
`O=C1CC[C@@]2(OCCCc3ccccc3)[C@H]3Cc4ccc(O)c5c4[C@@]2(CCN3CCc2ccccc2)[C@H]1O5` had an ED50 in test [4] of 110 µg/kg.
For the molecule `O=C1CC[C@@]2(OCCCc3ccccc3)[C@H]3Cc4ccc(O)c5c4[C@@]2(CCN3CC2CCCO2)[C@H]1O5` (stereo partly specified), the Ratio in test [6] was 0.4 and 0.45. The Ki was determined as 0.2 nM in test [1], 0.09 nM in test [2] and 0.08 nM in test [3]. The figures for the ED50 in test [5] and in test [4] were 2 µg/kg and 7 µg/kg, respectively.
With `O=C1CC[C@@]2(OCCCc3ccccc3)[C@H]3Cc4ccc(O)c5c4[C@@]2(CCN3CC2CCC2)[C@H]1O5`, the Ratio in test [6] was 1.96 and 1.84. The Ki in test [1] was determined as 0.25 nM; in test [2], 0.46 nM; in test [3] it was 0.49 nM. In test [4], this molecule came in with an ED50 of 8 µg/kg.
On to `C=CCN1CC[C@]23c4c5ccc(O)c4O[C@H]2C(=O)CC[C@@]3(OCCCc2ccccc2)[C@H]1C5`, for which the Ki in test [2] came out at 0.26 nM; in test [3], 0.11 nM. This molecule also registered an ED50 in test [4] of 6 µg/kg.

The record behind these values is ChEMBL document CHEMBL1136784, “Synthesis and biological evaluation of 14-alkoxymorphinans. 18. N-substituted 14-phenylpropyloxymorphinan-6-ones with unanticipated agonist properties: extending the scope of common structure-activity relationships” (J Med Chem, 2003).
